# Test results: PMC5684856 (Pharmacology Research & Perspectives, 2017)
# Entries after “also recorded” stand apart in the source; their conditions may differ.
# How the values were obtained:
# [1] = tested on: Sprague-Dawley rats; assay: Effects on fasting glucose levels in Sprague-Dawley rats; assay type: in vivo, rat; details: fasted Sprague-Dawley rats
# [2] = tested on: healthy volunteers and T2DM patients; details: cited from earlier work
# [3] = ref Tsujihata et al. 2011; Ito et al. 2013; cited from earlier work
# [4] = molecular target: human GPR40/FFAR1 (Homo sapiens, UniProt O14842); assay: Intracellular calcium assay; assay type: cell-based
# Summary of the method: (§1)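 CHO-DXB11 cells stably expressing human, mouse or rat GPR40/FFAR1 were grown in Ham's F-12 with 10% heat-inactivated FBS and penicillin/streptomycin in 96-well plates. Test compounds were dissolved in DMSO. Ca2+ increases were measured in duplicate (FLIPR kit, fluorescence imaging reader) and expressed as % of fasiglifam Emax. EC50 was obtained by sigmoidal curve fit; means ± SD of 6 assays.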
# [5] = molecular target: mouse GPR40/FFAR1 (Mus musculus, UniProt Q76JU9); assay: Intracellular calcium assay; assay type: cell-based
# Summary of the method: as §1
# [6] = molecular target: rat GPR40/FFAR1 (Rattus norvegicus, UniProt Q8K3T4); assay: Intracellular calcium assay; assay type: cell-based
# Summary of the method: as §1
# [7] = molecular target: T1, human GPR119 (Homo sapiens, UniProt Q8TDV5); assay: cAMP reporter assay in CHO-K1 cells expressing human GPR119; assay type: cell-based
# T1 sequence (Q8TDV5 1-335): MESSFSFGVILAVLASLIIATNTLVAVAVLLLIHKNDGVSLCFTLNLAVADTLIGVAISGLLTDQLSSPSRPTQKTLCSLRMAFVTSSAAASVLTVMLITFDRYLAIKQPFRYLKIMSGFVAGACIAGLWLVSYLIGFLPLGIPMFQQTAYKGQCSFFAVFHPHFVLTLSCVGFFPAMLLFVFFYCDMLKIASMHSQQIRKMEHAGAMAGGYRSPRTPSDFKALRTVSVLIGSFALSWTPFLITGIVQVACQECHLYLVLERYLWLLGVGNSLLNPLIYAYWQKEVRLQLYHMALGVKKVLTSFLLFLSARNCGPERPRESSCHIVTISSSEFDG
# Summary of the method: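 CHO-K1 cells stably expressing human GPR119 were co-transfected with a Cre-luciferase reporter and a renilla luciferase control. Cells were incubated with test compound for 4 h, then lysed. Firefly and renilla luciferase activities were measured in duplicate by dual-luciferase chemiluminescence. AR231453 served as the control agonist.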
# [8] = molecular target: T2, human GPR120/FFAR4 (Homo sapiens, UniProt Q5NUL3); assay: Intracellular calcium assay; assay type: cell-based
# T2 sequence (Q5NUL3 1-361): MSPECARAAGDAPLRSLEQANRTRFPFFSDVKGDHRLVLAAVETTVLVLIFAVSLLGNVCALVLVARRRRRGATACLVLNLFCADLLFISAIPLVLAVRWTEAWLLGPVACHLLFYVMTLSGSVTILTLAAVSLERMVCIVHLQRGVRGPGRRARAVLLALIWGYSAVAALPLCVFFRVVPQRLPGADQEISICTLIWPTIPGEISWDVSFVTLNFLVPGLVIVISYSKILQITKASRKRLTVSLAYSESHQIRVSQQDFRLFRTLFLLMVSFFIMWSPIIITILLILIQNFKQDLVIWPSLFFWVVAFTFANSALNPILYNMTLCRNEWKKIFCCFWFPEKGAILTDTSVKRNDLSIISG
# Summary of the method: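 CHO-DXB11 cells were stably transfected with human GPR120/FFAR4 and grown in Ham's F-12 with 10% heat-inactivated FBS. Intracellular Ca2+ changes were measured in duplicate with a FLIPR calcium kit on a fluorescence imaging plate reader. Alpha-linolenic acid served as the control agonist.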
# [9] = molecular target: T3, PPAR gamma (Homo sapiens, UniProt P37231); assay: Nuclear receptor reporter activation assay; assay type: cell-based
# T3 sequence (P37231 1-505): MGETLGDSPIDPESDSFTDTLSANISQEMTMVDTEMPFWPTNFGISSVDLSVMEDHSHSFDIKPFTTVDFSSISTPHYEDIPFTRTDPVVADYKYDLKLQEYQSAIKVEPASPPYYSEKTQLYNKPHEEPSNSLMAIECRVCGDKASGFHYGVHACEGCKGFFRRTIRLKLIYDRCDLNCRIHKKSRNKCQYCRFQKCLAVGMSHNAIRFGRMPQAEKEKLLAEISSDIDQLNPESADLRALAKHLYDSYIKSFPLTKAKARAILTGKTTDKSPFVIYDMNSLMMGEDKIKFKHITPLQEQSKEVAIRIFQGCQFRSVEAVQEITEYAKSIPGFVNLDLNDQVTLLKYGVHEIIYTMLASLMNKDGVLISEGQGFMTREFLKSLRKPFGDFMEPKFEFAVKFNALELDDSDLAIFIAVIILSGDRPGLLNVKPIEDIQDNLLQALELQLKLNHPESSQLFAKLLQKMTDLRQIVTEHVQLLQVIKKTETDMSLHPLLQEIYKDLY
# [10] = Pharmacokinetic study in rats; assay type: in vivo, male Sprague-Dawley rats; details: rat
# Summary of the method: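 Male Sprague-Dawley rats, 7 weeks old, received 3 mg kg−1 intravenously in N,N-dimethylacetamide/PEG400/water (4/4/2). After overnight fasting, others received 0.3, 1, 3 or 10 mg kg−1 orally as a suspension in 1% Tween 80 with 0.5% carboxymethyl cellulose. Plasma levels were analysed by noncompartmental analysis, with bioavailability from AUC. n = 3 per group; mean (SD).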
# [11] = tested on: rat primary islets; assay: Glucose-dependent insulin secretion in rat islets; assay type: cell-based, Sprague-Dawley rats; details: 1 h
# [12] = molecular target: GPR40/FFAR1 (Mus musculus, UniProt Q76JU9); assay type: cell-based
# Summary of the method: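 CHO-DXB11 cells stably expressing mouse GPR40/FFAR1 were assayed for intracellular Ca2+ increases (FLIPR calcium dye, fluorescence imaging plate reader) in the presence of 10% FBS and 0.5% BSA. Triplicate determinations; means + SD.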
# [13] = tested on: mouse insulinoma MIN6 cells; assay: Caspase 3/7 activity in MIN6 cells; assay type: cell-based; details: 72-h exposure
# Summary of the method: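 MIN6 mouse insulinoma cells were grown in DMEM with 10% heat-inactivated FBS, penicillin/streptomycin and 0.0005% 2-mercaptoethanol. Cells were exposed to test compound or palmitic acid for 72 h in 10% FBS plus 0.5% BSA. Caspase-3/7 activity was read with a homogeneous fluorogenic caspase-3/7 kit. Triplicate determinations; means + SD.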
# [14] = tested on: Sprague-Dawley rats; assay: Oral glucose tolerance test in Sprague-Dawley rats; assay type: in vivo, rat
# Summary of the method: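 Male Sprague-Dawley rats, 7–8 weeks old, were fasted overnight and grouped by body weight (n = 10). Vehicle or test compound was given orally 60 min before oral glucose 1 g kg−1. Blood was sampled pre-dose, at −5 min, and at 5, 15, 30, 60 and 120 min. Plasma glucose was measured enzymatically and insulin by ultrasensitive rat insulin ELISA. AUCs covered −5 to 120 min (glucose) and −5 to 60 min (insulin). Dunnett's test; means + SEM.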
# [15] = tested on: Goto-Kakizaki (GK) rats; assay: Oral glucose tolerance test in Goto-Kakizaki rats; assay type: in vivo, rat
# Summary of the method: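 Male GK rats, 9–10 weeks old, were fasted overnight and grouped (n = 9–10) by fasting glucose and body weight. Vehicle or test compound was given orally, followed by oral glucose 1 g kg−1 60 min later. Blood was taken pre-dose, at −5 min, and at 5–180 min after glucose. Plasma glucose AUC covered −5 to 180 min and insulin AUC −5 to 60 min. Dunnett's test; means + SEM.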
# [16] = tested on: Goto-Kakizaki (GK) rats; assay: Chronic 5-week treatment in Goto-Kakizaki rats; assay type: in vivo, rat
# [17] = male, Sprague-Dawley, plasma, iv, 3 mg/kg
# [18] = male, Sprague-Dawley, plasma, po, 0.3 mg/kg
# [19] = male, Sprague-Dawley, plasma, po, 1 mg/kg
# [20] = male, Sprague-Dawley, plasma, po, 3 mg/kg
# [21] = male, Sprague-Dawley, plasma, po, 10 mg/kg
# [22] = 1 mg·kg^−1 p.o., 15 min after glucose challenge
# [23] = p.o. 60 min before glucose 1 g kg^−1, vs vehicle
# Chain of GPR40/FFAR1 (Q76JU9 whole entry): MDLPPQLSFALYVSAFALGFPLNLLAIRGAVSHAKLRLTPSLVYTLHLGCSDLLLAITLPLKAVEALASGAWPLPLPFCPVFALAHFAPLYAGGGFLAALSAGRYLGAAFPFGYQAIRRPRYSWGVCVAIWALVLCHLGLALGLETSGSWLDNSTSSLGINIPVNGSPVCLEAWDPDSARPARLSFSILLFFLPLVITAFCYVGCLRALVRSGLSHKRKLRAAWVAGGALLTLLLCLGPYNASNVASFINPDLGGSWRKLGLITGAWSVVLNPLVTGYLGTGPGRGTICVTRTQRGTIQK
# Chain of mouse GPR40/FFAR1 (Q76JU9 whole entry): as above
# Chain of rat GPR40/FFAR1 (Q8K3T4 whole entry): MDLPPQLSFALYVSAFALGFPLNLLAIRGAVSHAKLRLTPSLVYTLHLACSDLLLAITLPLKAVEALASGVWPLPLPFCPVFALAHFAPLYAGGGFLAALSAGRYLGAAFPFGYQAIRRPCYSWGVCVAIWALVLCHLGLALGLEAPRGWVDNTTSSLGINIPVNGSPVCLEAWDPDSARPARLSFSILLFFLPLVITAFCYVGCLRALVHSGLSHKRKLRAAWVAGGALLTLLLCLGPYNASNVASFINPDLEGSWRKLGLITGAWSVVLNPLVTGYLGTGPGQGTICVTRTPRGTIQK
# Chain of human GPR40/FFAR1 (O14842 whole entry): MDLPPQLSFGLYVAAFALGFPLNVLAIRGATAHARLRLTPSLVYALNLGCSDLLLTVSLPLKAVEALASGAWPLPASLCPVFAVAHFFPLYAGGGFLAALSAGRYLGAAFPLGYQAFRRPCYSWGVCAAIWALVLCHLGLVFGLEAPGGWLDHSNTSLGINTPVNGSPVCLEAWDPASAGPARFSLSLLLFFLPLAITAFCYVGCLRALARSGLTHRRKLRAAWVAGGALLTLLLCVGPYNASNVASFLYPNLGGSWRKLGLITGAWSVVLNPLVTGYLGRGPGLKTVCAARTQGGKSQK
smiles,measurement,setting,value
"COc1ccc(Cl)cc1C(=O)NCCc1ccc(S(=O)(=O)NC(=O)NC2CCCCC2)cc1 [glibenclamide, reference compound]",fasting plasma glucose levels,[1]; glibenclamide 10 mg·kg^−1 p.o.,significantly reduced the fasting plasma glucose levels
Cc1cc(OCCCS(C)(=O)=O)cc(C)c1-c1cccc(COc2ccc3c(c2)OC[C@H]3CC(=O)O)c1 [fasiglifam],glucose-lowering effect,"[2]; T2DM patients, ref Burant et al. 2012, Kaku et al. 2013",glucose‐lowering effect
same,hepatotoxicity (liver enzyme levels),"[2]; clinical, ref Kaku et al. 2015",increased liver enzyme levels
same,clinical parameters of glucose homeostasis,"[2]; healthy human adults, ref Leifke et al. 2012",did not affect clinical parameters of glucose homeostasis
same,safety and tolerability,"[2]; healthy volunteers, ref Naik et al. 2012",safe and well tolerated
same,pancreatic toxicity,[3],does not cause pancreatic toxicity
"Cc1cc(OCCCS(C)(=O)=O)cc(C)c1-c1cccc(COc2ccc(-c3cc(O)n[s+]3[O-])cc2)c1 [MR1704, (R)‐5‐[4‐[3‐[2,6‐Dimethyl‐4‐[3‐(methylsulphonyl)propoxy]‐phenyl]benzyloxy]phenyl]‐isothiazol‐3‐ol 1‐oxide]",EC50,[4],35 ± 6 nM
same,EC50,[5],25 ± 4 nM
same,EC50,[6],27 ± 3 nM
same,hGPR119 activation (at 3 nmol·L^−1),[7]; at 3 nmol·L^−1 as printed,1%
same,agonistic activity in GPR119-expressing cells,[7]; at 3 μmol·L^−1,did not show any agonistic activities
same,hGPR120 activation (at 3 nmol·L^−1),[8]; at 3 nmol·L^−1 as printed,4%
same,agonistic activity in GPR120/FFAR4-expressing cells,[8]; at 3 μmol·L^−1,did not show any agonistic activities
same,PPAR gamma activation (at 3 nmol·L^−1),[9]; at 3 nmol·L^−1 as printed,1%
same,agonistic activity in PPAR gamma-expressing cells,[9]; at 3 μmol·L^−1,did not show any agonistic activities
same,AUC(0-inf),[10]; [17],8960 ng·h/mL
same,Vd,[10]; [17],0.584 L/kg
same,clearance,[10]; [17],5.62 mL/min/kg
same,half-life,[10]; [17],1.92 h
same,AUC(0-inf),[10]; [18],511 ng·h/mL
same,Cmax,[10]; [18],102 ng/mL
same,Tmax,[10]; [18],0.83 h
same,bioavailability,[10]; [18],57%
same,half-life,[10]; [18],2.48 h
same,AUC(0-inf),[10]; [19],1450 ng·h/mL
same,Cmax,[10]; [19],264 ng/mL
same,Tmax,[10]; [19],2.67 h
same,bioavailability,[10]; [19],49%
same,half-life,[10]; [19],2.1 h
same,AUC(0-inf),[10]; [20],4710 ng·h/mL
same,Cmax,[10]; [20],755 ng/mL
same,Tmax,[10]; [20],4 h
same,bioavailability,[10]; [20],53%
same,half-life,[10]; [20],2.13 h
same,AUC(0-inf),[10]; [21],8430 ng·h/mL
same,Cmax,[10]; [21],1130 ng/mL
same,Tmax,[10]; [21],5.33 h
same,bioavailability,[10]; [21],28%
same,half-life,[10]; [21],2.08 h
same,time at which plasma concentrations reached maximum values,"[10]; p.o., all tested doses (0.3-10 mg·kg^−1)",0.83 to 5.33 h
same,insulin secretion in low glucose,"[11]; MR1704 3 μmol·L^−1, 2 mmol·L^−1 glucose",but not low glucose conditions
same,insulin secretion in high glucose,"[11]; MR1704 3 μmol·L^−1, 16 mmol·L^−1 glucose",markedly potentiated insulin secretion in high glucose
same,EC50,[12],210 nM
same,caspase 3/7 activity,[13]; even at 10 μmol·L^−1 with 0.5% BSA,did not induce caspase 3/7 activity
same,AUC of glucose levels during OGTT,[14]; 1 mg·kg^−1 p.o.,significant reduction in the AUC of glucose levels
same,plasma insulin secretion during OGTT,[14]; [22],significantly enhanced
same,plasma glucose excursion during OGTT,[14]; [23],reduced plasma glucose excursion
same,fasting plasma glucose levels,"[1]; even at 300 mg·kg^−1 p.o., 1 to 12 h after dosing",did not reduce the fasting plasma glucose levels
same,AUC of glucose levels during OGTT,[15]; 1 mg·kg^−1 p.o.,significant reduction in the AUC of glucose levels
same,plasma insulin secretion during OGTT,[15]; [22],significantly enhanced plasma insulin secretion
same,plasma glucose excursion during OGTT,[15]; [23],reduced plasma glucose excursion
same,"glycated hemoglobin (HbA1c) levels, effect in words","[16]; 3 mg·kg^−1 p.o. once daily, after 5 weeks",significantly reduced glycated hemoglobin (HbA1c) levels
same,pancreatic insulin content,"[16]; after 5-week treatment, vs vehicle",without reducing pancreatic insulin content; also recorded: No significant difference was observed
same,nonfasting glucose levels,"[16]; at least 1 mg·kg^−1 p.o. once daily, 5 weeks",reduced nonfasting glucose levels
same,body weight gain,"[16]; once daily p.o., 5 weeks, vs vehicle-treated group",comparable body weight gain
"[Cl-].[K+] [KCl, reference compound]",insulin secretion in low glucose,"[11]; KCl positive control, 2 mmol·L^−1 glucose",significantly potentiated insulin secretion
same,insulin secretion in high glucose,"[11]; KCl positive control, 16 mmol·L^−1 glucose",significantly potentiated insulin secretion
"CCCCCCCCCCCCCCCC(=O)O [palmitic acid, reference compound]",EC50,[12],29000 nM
same,caspase 3/7 activity,[13]; 300 μmol·L^−1 with 0.5% BSA,induced caspase 3/7 activity
